The results in this text go back to ChEMBL document CHEMBL1154676, “Synthetic mRNA splicing modulator compounds with in vivo antitumor activity” (J Med Chem, 2009).

Activity calls are given as the source filed them.

Series [1] has as its system HeLa. As to the kind of experiment: Inhibition of spliceosome splicing activity in human HeLa cells assessed as mRNA products at 0.5 to 10 uM by autoradiography. The format is cell-based.
Series [2] is described as follows: Cytotoxicity against human JeKo1 cells after 72 hrs by XTT assay. The class given is functional, cell-based. The conditions noted are these: JeKo-1, 72 h. The method, boiled down:
(§1)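 Cells grown at 37 °C, 5% CO2; HFF in DMEM with 10% FBS, PrEC in prostate epithelial growth medium. Adherent lines seeded overnight, suspension lines same day; compounds diluted from DMSO stocks into media at various final concentrations, 72 h exposure. XTT reagent added 4 h, absorbance 490 nm (reference 690 nm). Growth as % of vehicle; IC50 from sigmoidal dose-response fit; mean ± SEM, three independent experiments.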

Series [3] relates to JeKo-1. As to the kind of experiment: Anticancer activity against human JeKo1 cells transplanted in Es-1/SCID mouse assessed as decrease in tumor volume at 50 to 100 mg/kg, iv measured after 25 days. The class given is functional, organism-based.
In series [4] the test system is HeLa. The series is described as follows: Anticancer activity in human HeLa cells assessed as aggregation of SC35 and SF3b protein SAP155 at 10 uM after 4 hrs by immunofluorescence analysis. The format is functional, cell-based. The method, boiled down:
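HeLa cells on glass coverslips exposed 4 h to 10 μM compound in DMSO (DMSO-only control), fixed in cold methanol at −20 °C for 10 min. Stained with anti-SC35 or anti-SAP155 primary (1/100, 1 h, 37 °C), then Alexa Fluor 488 anti-mouse secondary (1/200). Splicing-factor distribution imaged by fluorescence microscopy at 60X.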

Series [5] has as its system PC-3. As to the kind of experiment: Cytotoxicity against human PC3 cells after 72 hrs by XTT assay. The conditions noted are these: PC-3, 72 h. The format is functional, cell-based. In a few lines: as §1
Series [6] deals with WiDr. As to the kind of experiment: Cytotoxicity against human WiDr cells after 72 hrs by XTT assay. The format is functional, cell-based. The method, boiled down:
as §1
Background: Formazan colour is commonly taken as a measure of viable cells.

The subject of series [7] is JVM-2. The series is described as follows: Cytotoxicity against human JVM2 cells after 72 hrs by XTT assay. The class given is functional, cell-based. The conditions noted are these: JVM-2, 72 h. In a few lines: as §1
The nature of series [8]: Chemical stability in phosphate buffer assessed as half life at pH 7.4 at 37 degC. The class given is physicochemical.

For orientation: IC50 means the concentration needed to halve the response being measured. `CC(/C=C/[C@@H]1C[C@]2(CO2)CC(C)(C)O1)=C\C[C@H]1OC[C@@H](NC(=O)/C=C\[C@H](C)OC(=O)C(C)C)CO1`: the result in series [1], in series [3] and in series [4] was Active. Also, in series [2], the IC50 is 0.15 µM.

Consider `CC(/C=C/[C@@H]1C[C@]2(CO2)CC(C)(C)O1)=C\C[C@H]1CC[C@@H](NC(=O)/C=C\[C@H](C)OC(=O)C2CCN(C)CC2)CC1`, for which the IC50 is 10 µM in series [5] and above 1 µM in series [2].

In the case of `CC(/C=C/[C@@H]1C[C@]2(CO2)CC(C)(C)O1)=C\C[C@H]1CC[C@@H](NC(=O)/C=C\[C@H](C)OC(=O)N2CCN(C)CC2)CC1`, the IC50 was above 1.25 µM in series [6], above 2.5 µM in series [5], above 0.5 µM in series [7] and above 0.5 µM in series [2].

Regarding `CC(/C=C/[C@@H]1C[C@]2(CO2)CC(C)(C)O1)=C\C[C@H]1CC[C@@H](NC(=O)/C=C\[C@H](C)OC(=O)c2ccccc2)CC1`, the IC50 in series [6] worked out at 0.41 µM; in series [5] it was 4.9 µM; in series [2] it was 0.41 µM.

Consider `CC(/C=C/[C@@H]1C[C@]2(CO2)CC(C)(C)O1)=C\C[C@H]1CC[C@@H](NC(=O)/C=C\[C@H](C)OC(=O)c2cccn2C)CC1`, for which the IC50 in series [6] is 0.39 µM; in series [5], 4.3 µM; in series [2], 0.39 µM.

On to `CC(/C=C/[C@@H]1C[C@]2(CO2)CC(C)(C)O1)=C\C[C@H]1CC[C@@H](NC(=O)/C=C\[C@H](C)OC(=O)C2CCN(c3ccnc(C(F)(F)F)n3)CC2)CC1`, for which the IC50 in series [6] was above 1 µM; in series [5] it was above 10 µM; in series [2] it was above 1 µM.

By half-life is commonly meant the time needed for the level to fall by half in the phase considered. With `CC(=O)O[C@@H](C)/C=C\C(=O)N[C@@H]1C[C@H](C)[C@H](C/C=C(C)/C=C/[C@H]2O[C@](C)(O)C[C@@]3(CO3)[C@@H]2O)O[C@@H]1C`, in series [8], the half-life was 4 h.

For the compound `CC(/C=C/[C@@H]1C[C@]2(CO2)CC(C)(C)O1)=C\C[C@H]1CC[C@@H](NC(=O)/C=C\[C@H](C)OC(=O)C2CCOCC2)CC1`, the IC50 was found to be 2 µM in series [5] and 0.45 µM in series [2].

With `CC(/C=C/[C@@H]1C[C@]2(CO2)CC(C)(C)O1)=C\C[C@H]1CC[C@@H](NC(=O)/C=C\[C@H](C)OC(=O)N2CCN(C3CCCCCC3)CC2)CC1`, the results for the IC50 in series [5] and in series [7] were above 5 µM and above 1 µM, respectively.

Turning to `CC(/C=C/[C@@H]1C[C@]2(CO2)CC(C)(C)O1)=C\C[C@H]1CC[C@@H](NC(=O)/C=C\[C@H](C)O)CC1`, the half-maximal inhibitory concentration (IC50) in series [6] was determined as 10 µM; in series [5], 10 µM; in series [7] it was 1.5 µM; in series [2], 1.6 µM.

Take `CC(/C=C/[C@@H]1C[C@]2(CO2)CC(C)(C)O1)=C\C[C@H]1CC[C@@H](NC(=O)/C=C\[C@H](C)OC(=O)N2CCN(CCO)CC2)CC1`: the IC50 in series [6] is above 1.25 µM; in series [5] it was above 2.5 µM; in series [7], above 0.5 µM; in series [2], above 0.5 µM.

As to `CC(/C=C/[C@@H]1C[C@](O)(CCl)CC(C)(C)O1)=C\C[C@H]1CC[C@@H](NC(=O)/C=C\[C@H](C)OC(=O)N2CCN(C3CCCCCC3)CC2)CC1`, the values for the IC50 in series [6], in series [5] and in series [7] were above 1.25 µM, above 5 µM and above 10 µM, respectively.

With `CC(/C=C/[C@@H]1C[C@]2(CO2)CC(C)(C)O1)=C\C[C@H]1CC[C@@H](NC(=O)/C=C\[C@H](C)OC(=O)c2cccnc2)CC1`, the IC50 in series [6] was 0.17 µM; in series [5] it was 8.1 µM; in series [2], 0.17 µM.

As for `CC(/C=C/[C@@H]1C[C@]2(CO2)CC(C)(C)O1)=C\C[C@H]1CC[C@@H](NC(=O)/C=C\[C@H](C)OC(=O)c2ccco2)CC1`, the IC50 in series [6] was 0.14 µM; in series [5], 3.5 µM; in series [2] it was 0.14 µM.

`CC(=O)O[C@@H](C)/C=C\C(=O)N[C@H]1CC[C@@H](C/C=C(C)/C=C/[C@@H]2C[C@]3(CO3)CC(C)(C)O2)CC1` came in with an IC50 in series [2] of 0.1 µM. That is a sub-micromolar value.

On to `COc1cccc(N2CCN(C(=O)O[C@@H](C)/C=C\C(=O)N[C@H]3CC[C@@H](C/C=C(C)/C=C/[C@@H]4C[C@]5(CO5)CC(C)(C)O4)CC3)CC2)c1`, for which the IC50 in series [6] was above 1.25 µM; in series [5] it was above 2.5 µM; in series [7], above 0.5 µM; in series [2], above 0.5 µM.
